Measurements taken from ChEMBL document CHEMBL1134460, “Terminally alkylated polyamine analogues as chemotherapeutic agents” (J Med Chem, 2001).

Experiments:
NCH82 [1] = assay: Effect of 10 uM of compound on NCI H82 cell lines was assessed from the amount of SSAT (values in parentheses are those in the absence of compound); format: functional, Homo sapiens
Procedure, shortened: (§1)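 Cells were exposed to 10 μM analogue, with untreated controls. SSAT was expressed as nmol product formed/mg protein in 24 h. The detection limit was 0.05 nmol/mg protein.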

NCI-H157 [2] = assay: Effect of exposure of H157 non-SCLC to compound (<10 uM) for 96-h, on natural polyamines and accumulation of the compound; Decrease; format: functional, cell-based; settings: Homo sapiens
Procedure, shortened: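 H157 non-SCLC cells were treated with 10 μM analogue. Cellular putrescine, spermidine and spermine, plus the intracellular analogue, were quantified and compared with untreated control cells.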

NCH82 [3] = assay: Effect of 10 uM of compound on NCI H82 cell lines was assessed from the amount of spermidine (values in parentheses are those in the absence of compound); format: functional, Homo sapiens
[4] = molecular target: T1, Diamine acetyltransferase 1 (Homo sapiens, UniProt P21673); assay: Effect of 10 uM on spermine/spermidine-N-acetyltransferase (SSAT) induction in non-SCLC cells; format: cell-based
Procedure, shortened: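 NCI H157 non-small-cell lung tumor cells were exposed to 10 μM analogue. SSAT activity was assayed and expressed as pmol product/mg protein/min, then as fold increase over untreated control cells.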

NCI-H157 [5] = assay: Effect of exposure of H157 non-SCLC (<10 uM) for 96-h, and accumulation of compound was determined; format: functional, Homo sapiens
NCI-H157 [6] = assay: Effect of 10 uM of compound on NCI H157 cell lines was assessed from the amount of SSAT (values in parentheses are those in the absence of compound); format: functional, Homo sapiens; procedure, shortened: as §1
[7] = molecular target: T2, Ornithine decarboxylase (Homo sapiens) (UniProt P11926); assay: Inhibition of ornithine decarboxylase (ODC); parameters: concentration or dose not given beside the values; settings: concentration not given here
T2 sequence (whole entry): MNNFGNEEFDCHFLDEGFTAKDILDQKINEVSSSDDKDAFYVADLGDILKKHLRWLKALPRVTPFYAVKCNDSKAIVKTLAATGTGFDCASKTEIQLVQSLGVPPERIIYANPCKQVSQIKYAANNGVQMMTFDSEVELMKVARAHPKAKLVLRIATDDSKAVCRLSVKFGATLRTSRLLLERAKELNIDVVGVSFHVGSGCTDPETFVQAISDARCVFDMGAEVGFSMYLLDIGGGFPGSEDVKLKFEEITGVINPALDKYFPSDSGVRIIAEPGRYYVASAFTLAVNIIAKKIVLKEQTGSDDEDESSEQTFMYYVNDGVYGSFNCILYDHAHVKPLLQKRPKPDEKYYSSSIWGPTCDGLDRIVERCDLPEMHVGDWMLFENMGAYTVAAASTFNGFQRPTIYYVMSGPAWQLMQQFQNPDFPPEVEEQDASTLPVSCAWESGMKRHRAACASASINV

NCH82 [8] = assay: Effect of 10 uM of compound on NCI H82 cell lines was assessed from the amount of spermine (values in parentheses are those in the absence of compound); format: functional, Homo sapiens
[9] = molecular target: S-adenosylmethionine decarboxylase (Homo sapiens) (UniProt P17707); assay: Inhibition of Inhibition of human form of S-adenosyl-methionine decarboxylase enzyme (AdoMet-DC); parameters: concentration or dose not given beside the values; settings: concentration not given here
NCH82 [10] = assay: In vitro activity against H82 small-cell lung tumor line (SCLC) cultures.; format: functional, cell-based; settings: Homo sapiens
NCI-H157 [11] = assay: In vitro activity against H157 non-small-cell lung tumor line (non-SCLC) cultures.; format: functional, cell-based; settings: Homo sapiens
ZR-75-1 = assay: Growth inhibition of ZR-75-1 breast cancer cell line; format: functional, cell-based; settings: Homo sapiens
Hs-578T = assay: Growth inhibition of Hs 578.T breast cancer cell line; format: functional, cell-based; settings: Homo sapiens
T47D = assay: Growth inhibition of T47D breast cancer cell line; format: functional, cell-based; settings: Homo sapiens
MDA-MB-231 = assay: Growth inhibition of MDA-MB-231 breast cancer cell line; format: functional, cell-based; settings: Homo sapiens
NCI-H157 [12] = assay: Activity against H157 non-SCLC cells in culture; format: functional, cell-based; settings: Homo sapiens
[13] = Growth inhibition of […] breast cancer cell line; format: functional, cell-based; settings: Homo sapiens, MDA-MB-468
MCF7 = assay: Growth inhibition of MCF-7 breast cancer cell line; format: functional, cell-based; settings: Homo sapiens
[14] = molecular target: T1, Diamine acetyltransferase 1; assay: Inhibitory activity of compound against SSAT extracted from superinduced H157 cells; format: cell-free
Procedure, shortened: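 SSAT came from crude extracts of superinduced H157 cells and was assayed at saturating spermidine.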

T1 sequence (P21673 whole entry): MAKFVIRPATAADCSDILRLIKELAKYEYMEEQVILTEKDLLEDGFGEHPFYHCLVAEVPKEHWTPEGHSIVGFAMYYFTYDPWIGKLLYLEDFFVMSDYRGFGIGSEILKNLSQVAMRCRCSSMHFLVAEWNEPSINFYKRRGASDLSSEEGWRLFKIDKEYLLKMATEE

| Compound | Polyamine (NCH82 [1]) | Effect on polyamine pools (NCI-H157 [2]) | Polyamine (NCH82 [3]) | Induction [4] | Amount (NCI-H157 [5]) | Polyamine (NCI-H157 [6]) | inhibition [7] [%] | Polyamine (NCH82 [8]) | inhibition [9] [%] | IC50 (NCH82 [10]) [µM] | IC50 (NCI-H157 [11]) [µM] | IC50 (ZR-75-1) [µM] | IC50 (Hs-578T) [µM] | IC50 (T47D) [µM] | IC50 (MDA-MB-231) [µM] | IC50 (NCI-H157 [12]) [µM] | IC50 [13] [µM] | IC50 (MCF7) [µM] | IC50 [14] [µM] |
| --- | --- | --- | --- | --- | --- | --- | --- | --- | --- | --- | --- | --- | --- | --- | --- | --- | --- | --- | --- |
| CCNCCCNCCCCNCCCNCC [BIS(ETHYL)SPERMINE] | 60 nM (mg of protein)-1 | Decrease | 3.07 nM (mg of protein)-1 | > 500 | >20 nM (mg of protein)-1 | 6511 nM (mg of protein)-1 | > 50 | 10.06 nM (mg of protein)-1 | > 50 | – | – | – | – | – | – | – | – | – | – |
| CCNCCCNCCCNCCCNCC1CC1 | – | Decrease | – | > 500 | >20 nM (mg of protein)-1 | – | > 50 | – | – | 5.2 | 0.7 | 1.1 | 0.2 | 0.4 | 1.3 | 0.8 | 0.6 | 1.1 | 100 |
